Measurements from ChEMBL document CHEMBL1132613 (J Med Chem, 1999).
“And” between values parts separate entries of the source, which are not always exact repeats. Equal entries are not always repeated.

Legend:
Type in all cases: functional
[1] = biological target: 5-hydroxytryptamine receptor 2A (Rattus norvegicus) (UniProt P14842); assay: Efficacy against 5-hydroxytryptamine 2A receptor
[2] = test system: Rattus norvegicus; assay: Percentage of animals failing to emit 50 lever presses within 15 min in rats at a compound dose of 0.1 mg/kg
Summary of the method: (§1)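 Two-lever drug discrimination in male Sprague–Dawley rats (200–220 g at start), trained against saline on LSD tartrate (0.08 mg/kg), DOI HCl (0.4 mg/kg) or LY293284 (0.025 mg/kg). FR50 food-pellet reinforcement, levers counterbalanced, 15-min sessions at 22–24 °C. %D is the share of tested rats not completing 50 lever presses within 15 min.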

[3] = test system: Rattus norvegicus; assay: Percentage of animals failing to emit 50 lever presses within 15 min in rats at a compound dose of 0.2 mg/kg; summary of the method: as §1
[4] = test system: Rattus norvegicus; assay: Percentage of animals failing to emit 50 lever presses within 15 min in rats at a compound dose of 0.4 mg/kg; summary of the method: as §1
[5] = test system: Rattus norvegicus; assay: Percentage of animals emitting >80% of lever presses in rats at a compound dose of 0.28 uM/Kg
Summary of the method: (§2)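 Male Sprague–Dawley rats (200–220 g) in a two-lever, FR50 food-reinforced task. Rats were trained to discriminate saline from LSD tartrate (0.08 mg/kg), DOI HCl (0.4 mg/kg) or LY293284 (0.025 mg/kg) in 15-min sessions. %SDL is the share of rats making over 80% of presses on the drug lever. %D is the share failing to make 50 presses within 15 min. ED50 by Litchfield–Wilcoxon log-probit.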

[6] = test system: Rattus norvegicus; assay: Percentage of animals emitting >80% of lever presses in rats at a compound dose of 0.56 uM/Kg; summary of the method: as §2
[7] = test system: Rattus norvegicus; assay: Percentage of animals emitting >80% of lever presses in rats at a compound dose of 1.12 uM/Kg; summary of the method: as §2
[8] = test system: Rattus norvegicus; assay: Percentage of animals failing to emit 50 lever presses within 15 min in at 0.01 mg/kg dose; summary of the method: as §1
[9] = test system: Rattus norvegicus; assay: Percentage of animals failing to emit 50 lever presses within 15 min in rats at 0.02 mg/kg dose; summary of the method: as §1
[10] = test system: Rattus norvegicus; assay: Percentage of animals failing to emit 50 lever presses within 15 min in rats at 0.04 mg/kg dose; summary of the method: as §1
[11] = test system: Rattus norvegicus; assay: Percentage of animals failing to emit 50 lever presses within 15 min in rats at 0.08 mg/kg dose; summary of the method: as §1
[12] = test system: Rattus norvegicus; assay: Percentage of animals emitting >80% of lever presses in rats at 0.01 mg/kg dose; summary of the method: as §2
[13] = test system: Rattus norvegicus; assay: Percentage of animals emitting >80% of lever presses in rats at 0.02 mg/kg dose; summary of the method: as §2
[14] = test system: Rattus norvegicus; assay: Percentage of animals emitting >80% of lever presses in rats at 0.04 mg/kg dose; summary of the method: as §2
[15] = test system: Rattus norvegicus; assay: Percentage of animals emitting >80% of lever presses in rats at 0.08 mg/kg dose; summary of the method: as §2

Sequence of 5-hydroxytryptamine receptor 2A (Rattus norvegicus) (P14842 whole entry): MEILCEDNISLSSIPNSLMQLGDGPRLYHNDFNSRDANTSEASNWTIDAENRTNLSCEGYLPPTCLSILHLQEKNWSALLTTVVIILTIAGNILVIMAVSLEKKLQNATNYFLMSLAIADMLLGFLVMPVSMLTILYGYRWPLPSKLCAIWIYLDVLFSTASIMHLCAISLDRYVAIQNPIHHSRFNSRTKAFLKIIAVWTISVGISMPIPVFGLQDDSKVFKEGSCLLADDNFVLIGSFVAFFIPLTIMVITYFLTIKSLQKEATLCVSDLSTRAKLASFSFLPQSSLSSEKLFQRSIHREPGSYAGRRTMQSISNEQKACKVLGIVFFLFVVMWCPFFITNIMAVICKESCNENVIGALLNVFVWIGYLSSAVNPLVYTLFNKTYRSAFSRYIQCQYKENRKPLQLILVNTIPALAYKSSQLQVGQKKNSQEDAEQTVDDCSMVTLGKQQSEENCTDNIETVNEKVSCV

| Structure (SMILES) | ED50 [1] | D [2] | D [3] | D [4] | SDL [5] | SDL [6] | SDL [7] | D [8] | D [9] | D [10] | D [11] | SDL [12] | SDL [13] | SDL [14] | SDL [15] |
| --- | --- | --- | --- | --- | --- | --- | --- | --- | --- | --- | --- | --- | --- | --- | --- |
| COc1cc(CC(C)N)c(OC)cc1I (stereo unspecified) | 0.3 µmol.kg-1 and 0.11 mg/kg | 0% | 10% | 0% | 56% | 89% | 100% | – | – | – | – | – | – | – | – |
| CCN(CC)C(=O)[C@@H]1C=C2c3cccc4[nH]cc(c34)C[C@H]2N(C)C1 [LYSERGIDE] | 0.037 µmol.kg-1 and 0.016 mg/kg | – | – | – | – | – | – | 0% | 7% | 0% | 0% | 31% | 62% | 81% | 100% |
